Test: Toxicity liver stage against HepG2, at 10uM
Assay type: cell-based
Design: test concentration 10 uM, cell line HepG2-A16-CD81EGFP
Settings: human, HepG2-A16-CD81EGFP cells; read-out: INHIBITION
Summary of the method: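 Uninfected HepG2-A16-CD81EGFP cells, 3 × 10^3 per well, 1536-well, plated on prespotted compound at 10 μM final, parasite-free screening media added to match infected plates; puromycin 10 μM positive, DMSO 0.5% negative; run in parallel with 48 h PbLuc assay at 37 °C, 5% CO2; viability by CellTiter-Glo luminescence, normalized to controls.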

Row | SMILES | cytotoxicity at 10 µM
1 | CC(=O)c1cccc(NC(=O)c2cnc(N3CCN(C)CC3)nc2C)c1 | 4.28%
2 | O=C1CCNc2ncc(-c3ccc(Cl)cc3)cc2CN1C1CC1 | 9.78%
3 | CC(C)Nc1oc(-c2ccc(S(=O)(=O)N(C)C)o2)nc1C#N | -11.6%
4 | CC(C)C1CC(=O)Nc2c1cnn2Cc1ccco1 (configuration not stated) | 1.27%
5 | Cc1cc(C)n(CCN2CCN(C(=O)c3ccccc3Br)CC2)n1 | -4.86%
6 | COCCN1C2(CCN(C(=O)c3cccs3)C2)c2ccccc2S1(=O)=O (configuration not stated) | -131%
7 | CCCc1noc(-c2ccc(-n3ncc(C(=O)O)c3C)nc2)n1 | -1.4%
8 | CS(=O)(=O)N1CCC(C(=O)N2CCC3(CC2)OCCCO3)CC1 | 1.91%
9 | CN(C)C(=O)[C@H]1C[C@@H]2CCN(C3CCOCC3)C[C@H]2O1 | -4.15%
10 | Cc1nn(Cn2ccc(C(=O)N3CCCC3)n2)c(C)c1Cl | 0.748%
11 | Cc1nn(C(C)C)c2cnn(CC(=O)N3CCSCC3)c12 | 5.86%
12 | CCn1ncc2c(C(F)F)cc(-c3ccn(C)n3)nc21 | -1.21%
13 | CCOCCCNC(=O)c1nn(CC)cc1Cl | 2.06%
14 | Cc1cc(NC(=O)CN2CCN(C3CCCC3)C(=O)C2)nn1C | 0.825%
15 | COCCNc1ccc(CC2CCCN(C3CCOCC3)C2)nn1 (configuration not stated) | 6.38%
16 | CC1CCN(Cc2c(C(C)C)[nH]c3ncccc23)CC1 | -6.43%
17 | CCN(CC)C(=O)CN1CCC(c2nc(C)c3c(n2)N(C)CCC3)CC1 | 4.14%
18 | CC(C)OCC(=O)N1CCC(c2ncncc2-c2ccnc(N)c2)C1 (configuration not stated) | -2.44%
19 | Clc1ccc(CN(CCN2CCOCC2)Cc2cccnc2)cc1Cl | -9.96%
20 | Cc1cccc(N2Cc3c(NC4CCCC4)ncnc3N(C)CC2=O)c1 | 10.3%
21 | CC(O)c1cn(Cc2ccc(Cl)cc2Cl)nn1 (configuration not stated) | 15.5%
22 | CC(NCC1(N(C)C)CCOCC1)c1ccc(S(C)(=O)=O)cc1 (configuration not stated) | -3.27%
23 | Cn1cc(NCCOc2ccc(F)cc2)cn1 | -1.51%

Row | SMILES | cytotoxicity at 10 µM
24 | CN1CCN(C2CCN(Cc3noc(-c4ccccc4)n3)CC2)C1=O | 9.5%
25 | CC(C)C(N)C1=NC(=C2N=CN=N2)NO1 (configuration not stated) | 8.86%
26 | CCN(CC)S(=O)(=O)NCC1Cc2ccccc2O1 (configuration not stated) | 0.477%
27 | CCOCCC(=O)N1CCCC(c2cc(C(F)(F)F)[nH]n2)C1 (configuration not stated) | -0.819%
28 | Cc1nc(C(=O)N2CCCC(c3nc(C(C)C)cs3)C2)c[nH]1 (configuration not stated) | -41.7%
29 | Cc1ccc(NC(=O)N(C)C)c(C(=O)OCC(=O)NC(C)C(C)C)c1 (configuration not stated) | -14.9%
30 | Cc1noc(C)c1CNC(=O)Nc1ccc(N2CCSCC2)cc1 | -1.61%
31 | N#CC1(NC(=O)c2ccc(F)cc2OC(F)F)CCOCC1 | 2.24%
32 | COc1cc(CNc2nc(N3CCOCC3)ns2)cc(OC)c1OC | -5.23%
33 | COc1ccc(CC(=O)N2CCC(c3nncn3C)CC2)cc1F | 2.01%
34 | CN(CC(=O)Nc1ccccc1C(=O)NC1CC1)Cc1ccccc1Cl | -8.18%
35 | Cc1cccc(NC(=O)CN(C)C(=O)c2ccc(-n3cccc3)nc2)n1 | -4.4%
36 | COc1c(C2CCCN2CC(=O)N2CCCCC2)c(C)nn1C (configuration not stated) | 0.113%
37 | COC(=O)N1CCC(Nc2ccc(Cl)c(C#N)n2)CC1 | 1.96%
38 | O=C(NCCn1ccnc1)C1(c2ccc3c(c2)OCCO3)CCCC1 | -4.38%
39 | Cc1cc(C)n(-c2cncc(N3CCC(C(=O)N(C)C)CC3)n2)n1 | -16%
40 | c1cc(C2CCN(Cc3nc(-c4ccsc4)no3)CC2)[nH]n1 | 8.44%
41 | Cc1ccc(C(=O)NCCNCC2CNc3ccnn3C2)cc1 (configuration not stated) | 7.41%
42 | Cc1c(C(C)NC(=O)C2CCCCC2)cnn1C (configuration not stated) | -4.79%
43 | CN1CCCN(C(=O)c2cnsn2)c2cc(F)ccc21 | -4.03%
44 | O=C(NCc1cccnc1)NCC(O)c1cccc(C(F)(F)F)c1 (configuration not stated) | -2.64%
45 | Cn1cnnc1-c1ccnc(NCc2ccc(Br)cc2)c1 | 2.87%
46 | CC(CNC(=O)c1nc(N2CCOCC2)ncc1Cl)c1ccccc1 (configuration not stated) | 0.666%

Row | SMILES | cytotoxicity at 10 µM
47 | NC(=O)c1cccc(OCCC(=O)NC2CCc3c(F)cccc32)c1 (configuration not stated) | 9.86%
48 | O=C(c1coc2ccccc12)N1CCCC1 | -1.15%
49 | CCN(CC(=O)Nc1c(C)nn(C)c1C)CC(O)c1ccc(C)cc1 (configuration not stated) | -8.14%
50 | CC(C)(O)CNC(=O)c1sccc1Br | -5.58%
51 | Cc1nccc(CNC(=O)NCC(C)Oc2ccccc2F)n1 (configuration not stated) | -13.2%
52 | Cc1noc(C)c1CN(C)C(=O)COc1cccc(C#N)c1 | 5.3%
53 | COCCOCC(=O)Nc1nc2c(OC)cc(F)cc2s1 | -1.29%
54 | O=C(c1c(O)cnc2ccccc12)N1CCCSCC1 | -9.7%
55 | CCNC(=O)CCC(=O)Nc1nc(C)c(Cc2ccc(F)cc2)s1 | 6.68%
56 | COc1ncccc1NC(=O)N1CCC(CNC(C)=O)CC1 | 3.61%
57 | CCOC(=O)NC(CNC(=O)c1ncccn1)CC(C)C (configuration not stated) | -4.92%
58 | Cc1occc1C(=O)Nc1ccnc(OC2CCOC2)c1 (configuration not stated) | -12.8%
59 | Cn1ncc2c1C(COCC1CC1)CN(c1ncc(F)cn1)C2 (configuration not stated) | 12.1%
60 | O=C([C@H]1CCCO1)N1CCC2(CC1)Cc1ccccc1CNC2=O | -101%
61 | COc1ncccc1CN1CCn2c(Cn3cncn3)cnc2C1 | -3.17%
62 | Cc1cc2[nH]c(CN3CCCCC3c3cccc(F)c3)cc(=O)n2n1 (configuration not stated) | 1.29%
63 | CC(C)N(C)C(=O)Cn1ncc(N(C)CCc2ccccc2)cc1=O | 0.562%
64 | CCN1CC2(CCN(C(=O)c3nc4cc(C)ccn4c3F)CC2)CC1=O | 12.3%
65 | Cc1ccncc1C(=O)N1C[C@@H]2CN(c3ncccn3)C[C@]2(C(=O)O)C1 | 2.36%
66 | Cc1csc(CNc2nc3c(s2)c(C)nn3C)n1 | -109%
67 | CN(Cc1nc(COc2ccccc2)no1)CC1Cc2ccccc2O1 (configuration not stated) | -4.4%
68 | Cc1c[nH]c(CN2CC[C@@]3(O)CCN(C(=O)C4CCCC4)C[C@H]3C2)n1 | 3.11%
69 | CCC[C@H]1CN(CCOC)C[C@@H]1NC(=O)Cn1cc(C)cn1 | 4.83%

Row | SMILES | cytotoxicity at 10 µM
70 | Cc1oncc1S(=O)(=O)N1CCCC(C)(Cc2ccc3c(c2)OCO3)C1 (configuration not stated) | 1.3%
71 | NCC1Cc2cc(-c3cnccn3)cc(Cl)c2O1 (configuration not stated) | 6.82%
72 | COCCc1noc(CNC(=O)C2CC(=O)N(C(C)(C)C)C2)n1 (configuration not stated) | 3.77%
73 | NC(=O)CN1CCCC(C(=O)N2CCC(O)(Cc3ccccc3)CC2)C1 (configuration not stated) | -7.36%
74 | Cc1cc(NC2CCN(c3ccc(F)cc3)CC2)n2nc(C)cc2n1 | -0.527%
75 | O=C(c1ccnc(N2CCOC(C(F)(F)F)C2)c1)N1CCCC1 (configuration not stated) | -3.5%
76 | Cc1ccc(CN2CCN(c3ncccc3Cl)CC2CCO)cc1 (configuration not stated) | -1.04%
77 | CCc1cc(NC2CCN(Cc3ccccc3F)CC2)n2nccc2n1 | -6%
78 | CCC[C@@H]1CN(C(=O)c2ccccc2-c2ncc[nH]2)C[C@H]1N(C)C | -3.17%
79 | CN(CC1CCCCO1)c1nncc(-c2cccc(F)c2)n1 (configuration not stated) | 8.01%
80 | Cc1cccc(=O)n1CCCNc1nc(N(C)C)nc2c1CCNCC2 | -10.2%
81 | O=C(c1ccc2sccc2c1)N1CCC(C(=O)O)(n2ccnc2)CC1 | 2.69%
82 | COc1ccc(C(=O)NCc2cc(N3CCOCC3)ncn2)o1 | 4.39%
83 | COc1cc(C(=O)N2CCC(O)(CN3CCOCC3)C(C)(C)C2)ccn1 (configuration not stated) | -9.61%
84 | O=C(NC1CCOCC1)C1CC(=O)N(Cc2ccccn2)C1 (configuration not stated) | -0.0985%
85 | CC(C)n1cnnc1CN(C)CC1CCCNC1 (configuration not stated) | 3.05%
86 | CCC(C(=O)NCc1nc(C)cc(C(F)(F)F)n1)n1cccn1 (configuration not stated) | -17.1%
87 | CCN1CCN(C(=O)c2cnc(Cc3c(Cl)cccc3Cl)nc2O)CC1 | 2.57%
88 | CCN(Cc1cc(-c2ccccn2)no1)C1CCS(=O)(=O)C1 (configuration not stated) | -14.9%
89 | CCc1cn[nH]c1C1CCCN(C(=O)c2noc(C)c2COC)C1 (configuration not stated) | -1.67%
90 | CC(C)n1cnnc1CN(C)C(=O)c1ccccc1N1CCOCC1 | 1.47%
91 | O=C(Cc1cccnc1)N1CCC(OCc2ccccc2)CC1 | -1.96%
92 | CC(=O)N1CCCn2nc(CNS(=O)(=O)N3CCCCCC3)cc2C1 | 3.74%

Row | SMILES | cytotoxicity at 10 µM
93 | c1ccc(CN2CCN(c3ccc4nncn4n3)CC2)nc1 | -1.1%
94 | CN(Cc1cnn(C)c1)C(=O)CN1CCCC(Cn2cncn2)C1 (configuration not stated) | -0.808%
95 | CCOC(=O)c1sc2ccsc2c1CNS(C)(=O)=O | -12%
96 | CCOCCCNC(=O)Nc1ccc(F)c(C(N)=O)c1 | -16.9%
97 | Cc1nccn1C1CCCN(C(=O)Cc2cn3ccccc3n2)C1 (configuration not stated) | -20.9%
98 | CCC(CNC(=O)Nc1cnn(CC)c1)N1CCc2ccccc2C1 (configuration not stated) | 4.72%
99 | COc1c(C2CCCN2C(=O)c2ccc(C#N)cc2)c(C)nn1C (configuration not stated) | -1.72%
100 | COc1ccc(C2=CCN(C(=O)C3CCCN(C(N)=O)C3)CC2)cc1 (configuration not stated) | -10.1%
101 | CNc1cc(N2CCCC2CNCc2cnc(C)cn2)ncn1 (configuration not stated) | -4.51%
102 | Cc1noc2ncc(C(=O)N3CCCC3c3cnn(C)c3)cc12 (configuration not stated) | -6.2%
103 | Cn1ccnc1CN1CCCC1c1noc(C2CC2)n1 (configuration not stated) | 0.265%
104 | COCCNC(=O)NCCc1ccn(-c2ccccc2)n1 | -0.0722%
105 | CC(C)C(C)NC(=O)c1ncn2c1CN(C)S(=O)(=O)c1ccccc1-2 (configuration not stated) | -132%
106 | CNC(=O)[C@@H]1C[C@H]2CN(C(=O)c3ccco3)C[C@H]2N1C | -2.85%
107 | COc1ccc(CN2CCn3cc(Cn4cccn4)nc3C2)cc1 | 13.4%
108 | CN1C(=O)C[C@H]2[C@H]1CCN2Cc1cccc(C#N)c1 | -75.6%
109 | O=C(NCc1ccccc1F)C1=NOC2(CCNC2)C1 (configuration not stated) | 3.23%
110 | Cc1ccc(CN2CC[C@H]3CO[C@H](CN4CCCC4)[C@H]3C2)o1 | -115%
111 | O=C1NCC2=Nc3ccccc3NC(c3ccccc3)C12 (configuration not stated) | 1.14%
112 | CCCSCC(=O)N1C[C@@H]2CC[C@H]1CN(Cc1cccnc1)C2 | 1.64%
